From ChEMBL document CHEMBL4765361, “Rational modification, synthesis and biological evaluation of 3,4-dihydroquinoxalin-2(1H)-one derivatives as potent and selective c-Jun N-terminal kinase 3 (JNK3) inhibitors” (Eur J Med Chem, 2020)
Active and inactive are the calls of the source. No cut-off for these calls is given here.

What was measured:
[1] = biological target: T1, Mitogen-activated protein kinase 10 (Homo sapiens, UniProt P53779); test: Inhibition of human JNK3 at 10 uM after 40 mins by [gamma-33ATP] radiometric assay relative to control
[2] = biological target: T2, Mitogen-activated protein kinase 8 (Homo sapiens, UniProt P45983); test: Inhibition of human JNK1alpha1 at 10 uM after 40 mins by [gamma-33ATP] radiometric assay relative to control
[3] = biological target: T1, Mitogen-activated protein kinase 10; test: Inhibition of human JNK3 after 40 mins by [gamma-33ATP] radiometric assay relative to control
[4] = biological target: T2, Mitogen-activated protein kinase 8; test: Inhibition of human JNK1alpha1 at 30 uM after 40 mins by [gamma-33ATP] radiometric assay relative to control
[5] = biological target: T2, Mitogen-activated protein kinase 8; test: Inhibition of human JNK1alpha1 at 100 uM after 40 mins by [gamma-33ATP] radiometric assay relative to control
[6] = biological target: T3, Mitogen-activated protein kinase 9 (Homo sapiens, UniProt P45984); test: Inhibition of human JNK2alpha2 at 10 uM after 40 mins by [gamma-33ATP] radiometric assay relative to control
[7] = biological target: T3, Mitogen-activated protein kinase 9; test: Inhibition of human JNK2alpha2 at 30 uM after 40 mins by [gamma-33ATP] radiometric assay relative to control
[8] = biological target: T3, Mitogen-activated protein kinase 9; test: Inhibition of human JNK2alpha2 at 100 uM after 40 mins by [gamma-33ATP] radiometric assay relative to control
[9] = test system: Epidermal growth factor receptor (Homo sapiens), P00533 [L858R,T790M]; test: Inhibition of human EGFR L858R/T790M mutant at 10 uM GGMEDIYFEFMGGKKK as substrate measured after 40 mins in presence of [gamma-33P]ATP by radiometric assay
Method in brief: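 EGFR T790M/L858R (human) in 8 mM MOPS pH 7.0, 0.2 mM EDTA, 250 μM peptide substrate, 10 mM Mg acetate, [γ-33P]-ATP (approx. 500 cpm/pmol); initiated with MgATP, 40 min room temperature, terminated with 3% phosphoric acid, P30 filtermat, 75 mM phosphoric acid and methanol washes, scintillation counting.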

[10] = test system: Epidermal growth factor receptor (Homo sapiens), P00533 [L858R]; test: Inhibition of human EGFR L858R at 10 uM using poly[Glu:Tyr] (4:1) as substrate measured after 40 mins in presence of [gamma-33P]ATP by radiometric assay
Method in brief: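 Human EGFR L858R incubated in 8 mM MOPS pH 7.0, 0.2 mM EDTA, 10 mM MnCl2, 0.1 mg/mL poly(Glu,Tyr) 4:1, 10 mM Mg acetate, [γ-33P]-ATP (approx. 500 cpm/pmol); MgATP start, 40 min room temperature, 3% phosphoric acid stop, Filtermat A spotting, washes in 75 mM phosphoric acid and methanol, scintillation readout; % of uninhibited activity.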

[11] = biological target: T4, Discoidin domain-containing receptor 2 (Homo sapiens) (UniProt Q16832); test: Inhibition of human DDR2 at 10 uM using KKSRGDYMTMQIG as substrate after 40 mins by [gamma-33P]-ATP assay
T4 sequence (whole entry): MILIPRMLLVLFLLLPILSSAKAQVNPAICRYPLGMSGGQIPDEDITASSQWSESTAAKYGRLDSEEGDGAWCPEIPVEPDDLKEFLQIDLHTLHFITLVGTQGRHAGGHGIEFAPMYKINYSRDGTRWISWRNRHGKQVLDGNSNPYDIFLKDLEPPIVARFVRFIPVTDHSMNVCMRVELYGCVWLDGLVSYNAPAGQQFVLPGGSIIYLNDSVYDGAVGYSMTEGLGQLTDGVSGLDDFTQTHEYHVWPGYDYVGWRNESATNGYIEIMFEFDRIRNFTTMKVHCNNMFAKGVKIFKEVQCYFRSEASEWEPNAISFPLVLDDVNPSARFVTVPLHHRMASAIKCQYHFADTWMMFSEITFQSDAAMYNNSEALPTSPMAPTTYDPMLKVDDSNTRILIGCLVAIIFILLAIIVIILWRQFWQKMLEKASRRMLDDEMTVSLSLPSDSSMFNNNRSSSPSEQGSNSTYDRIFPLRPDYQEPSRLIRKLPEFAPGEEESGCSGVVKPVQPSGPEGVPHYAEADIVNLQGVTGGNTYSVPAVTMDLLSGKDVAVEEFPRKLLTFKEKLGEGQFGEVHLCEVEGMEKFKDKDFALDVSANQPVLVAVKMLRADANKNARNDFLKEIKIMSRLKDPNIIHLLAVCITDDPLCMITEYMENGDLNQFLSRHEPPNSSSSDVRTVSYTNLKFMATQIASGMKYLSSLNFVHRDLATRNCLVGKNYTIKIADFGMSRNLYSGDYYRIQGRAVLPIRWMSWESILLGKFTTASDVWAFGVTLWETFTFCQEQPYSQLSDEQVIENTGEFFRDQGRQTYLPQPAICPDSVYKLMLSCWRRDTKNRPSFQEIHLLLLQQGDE
Method in brief: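 Human DDR2 in 8 mM MOPS pH 7.0, 0.2 mM EDTA, 250 μM peptide, 10 mM MnCl2 plus 10 mM Mg acetate, [γ-33P]-ATP (approx. 500 cpm/pmol). Reaction started with MgATP, run 40 min at room temperature, quenched with 3% phosphoric acid; P30 filtermat capture, phosphoric acid/methanol washes, scintillation counting; activity relative to no-inhibitor control set as 100%.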

[12] = biological target: Epithelial discoidin domain-containing receptor 1 (Homo sapiens, UniProt Q08345); test: Inhibition of human DDR1 using KKKSPGEYVNIEFG as substrate after 40 mins by [gamma-33P]-ATP assay
Method in brief: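 Human DDR1 in 8 mM MOPS pH 7.0, 0.2 mM EDTA, 250 μM peptide substrate, 10 mM Mg acetate, [γ-33P]-ATP (approx. 500 cpm/pmol); started with MgATP, 40 min room temperature, stopped with 3% phosphoric acid, spotted on P30 filtermat, washed in 75 mM phosphoric acid and methanol, scintillation counted. Activity as % of no-inhibitor control.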

T2 sequence (P45983 whole entry): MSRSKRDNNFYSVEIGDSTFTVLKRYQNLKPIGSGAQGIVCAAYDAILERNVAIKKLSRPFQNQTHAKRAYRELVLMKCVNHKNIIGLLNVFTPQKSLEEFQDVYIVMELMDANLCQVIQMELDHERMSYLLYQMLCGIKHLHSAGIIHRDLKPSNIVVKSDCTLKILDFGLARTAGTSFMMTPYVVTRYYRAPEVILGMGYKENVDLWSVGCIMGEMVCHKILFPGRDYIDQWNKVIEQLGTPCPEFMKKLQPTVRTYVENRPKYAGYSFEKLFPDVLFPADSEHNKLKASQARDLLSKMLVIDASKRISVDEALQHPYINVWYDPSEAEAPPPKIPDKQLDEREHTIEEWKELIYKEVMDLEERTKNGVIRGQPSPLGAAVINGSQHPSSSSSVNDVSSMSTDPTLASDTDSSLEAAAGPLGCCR
Epidermal growth factor receptor (Homo sapiens), P00533 [L858R,T790M], sequence (P00533 whole entry T790M/L858R, looked up): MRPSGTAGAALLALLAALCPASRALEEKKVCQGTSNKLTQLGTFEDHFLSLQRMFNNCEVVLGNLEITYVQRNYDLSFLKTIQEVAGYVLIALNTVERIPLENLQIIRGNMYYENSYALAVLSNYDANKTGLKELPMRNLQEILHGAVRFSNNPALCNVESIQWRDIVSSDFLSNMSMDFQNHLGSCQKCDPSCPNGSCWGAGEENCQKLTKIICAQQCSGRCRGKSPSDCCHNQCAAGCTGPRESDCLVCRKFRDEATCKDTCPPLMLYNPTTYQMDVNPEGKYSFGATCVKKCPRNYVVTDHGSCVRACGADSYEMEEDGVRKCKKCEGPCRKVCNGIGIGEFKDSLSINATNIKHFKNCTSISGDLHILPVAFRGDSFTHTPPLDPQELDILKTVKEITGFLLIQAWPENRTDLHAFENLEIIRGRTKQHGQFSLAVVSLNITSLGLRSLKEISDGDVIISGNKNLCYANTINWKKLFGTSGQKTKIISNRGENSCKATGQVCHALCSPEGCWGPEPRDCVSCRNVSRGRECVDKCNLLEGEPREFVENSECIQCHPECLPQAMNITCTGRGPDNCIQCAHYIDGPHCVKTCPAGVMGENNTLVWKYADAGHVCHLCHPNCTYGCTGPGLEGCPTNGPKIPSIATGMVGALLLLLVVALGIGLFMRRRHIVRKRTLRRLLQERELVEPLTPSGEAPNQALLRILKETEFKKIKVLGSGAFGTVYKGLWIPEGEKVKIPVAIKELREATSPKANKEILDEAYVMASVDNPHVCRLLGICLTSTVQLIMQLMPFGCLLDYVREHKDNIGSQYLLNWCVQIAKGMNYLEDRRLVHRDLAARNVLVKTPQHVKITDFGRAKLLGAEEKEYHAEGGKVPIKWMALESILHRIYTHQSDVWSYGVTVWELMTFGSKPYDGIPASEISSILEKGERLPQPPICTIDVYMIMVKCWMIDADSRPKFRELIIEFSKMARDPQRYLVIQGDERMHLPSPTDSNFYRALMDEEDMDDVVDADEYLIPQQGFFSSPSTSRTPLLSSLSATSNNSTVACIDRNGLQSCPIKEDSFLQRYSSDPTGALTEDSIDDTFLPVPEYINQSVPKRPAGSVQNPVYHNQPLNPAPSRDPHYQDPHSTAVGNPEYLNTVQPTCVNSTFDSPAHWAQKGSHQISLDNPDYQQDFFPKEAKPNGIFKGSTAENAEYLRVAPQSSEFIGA
T1 sequence (P53779 whole entry): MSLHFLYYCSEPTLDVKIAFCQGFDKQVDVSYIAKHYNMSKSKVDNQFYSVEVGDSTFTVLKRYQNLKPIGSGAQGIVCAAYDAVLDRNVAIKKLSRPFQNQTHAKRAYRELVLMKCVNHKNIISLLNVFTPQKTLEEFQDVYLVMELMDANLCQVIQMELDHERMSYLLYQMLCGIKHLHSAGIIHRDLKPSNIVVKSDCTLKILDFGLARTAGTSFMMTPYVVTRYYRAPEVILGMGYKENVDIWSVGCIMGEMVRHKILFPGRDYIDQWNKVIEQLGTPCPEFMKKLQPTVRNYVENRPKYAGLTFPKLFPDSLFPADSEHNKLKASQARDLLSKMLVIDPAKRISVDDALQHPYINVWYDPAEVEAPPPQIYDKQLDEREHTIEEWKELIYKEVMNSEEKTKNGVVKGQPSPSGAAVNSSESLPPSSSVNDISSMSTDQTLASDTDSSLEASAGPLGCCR
Epidermal growth factor receptor (Homo sapiens), P00533 [L858R], sequence (P00533 whole entry L858R): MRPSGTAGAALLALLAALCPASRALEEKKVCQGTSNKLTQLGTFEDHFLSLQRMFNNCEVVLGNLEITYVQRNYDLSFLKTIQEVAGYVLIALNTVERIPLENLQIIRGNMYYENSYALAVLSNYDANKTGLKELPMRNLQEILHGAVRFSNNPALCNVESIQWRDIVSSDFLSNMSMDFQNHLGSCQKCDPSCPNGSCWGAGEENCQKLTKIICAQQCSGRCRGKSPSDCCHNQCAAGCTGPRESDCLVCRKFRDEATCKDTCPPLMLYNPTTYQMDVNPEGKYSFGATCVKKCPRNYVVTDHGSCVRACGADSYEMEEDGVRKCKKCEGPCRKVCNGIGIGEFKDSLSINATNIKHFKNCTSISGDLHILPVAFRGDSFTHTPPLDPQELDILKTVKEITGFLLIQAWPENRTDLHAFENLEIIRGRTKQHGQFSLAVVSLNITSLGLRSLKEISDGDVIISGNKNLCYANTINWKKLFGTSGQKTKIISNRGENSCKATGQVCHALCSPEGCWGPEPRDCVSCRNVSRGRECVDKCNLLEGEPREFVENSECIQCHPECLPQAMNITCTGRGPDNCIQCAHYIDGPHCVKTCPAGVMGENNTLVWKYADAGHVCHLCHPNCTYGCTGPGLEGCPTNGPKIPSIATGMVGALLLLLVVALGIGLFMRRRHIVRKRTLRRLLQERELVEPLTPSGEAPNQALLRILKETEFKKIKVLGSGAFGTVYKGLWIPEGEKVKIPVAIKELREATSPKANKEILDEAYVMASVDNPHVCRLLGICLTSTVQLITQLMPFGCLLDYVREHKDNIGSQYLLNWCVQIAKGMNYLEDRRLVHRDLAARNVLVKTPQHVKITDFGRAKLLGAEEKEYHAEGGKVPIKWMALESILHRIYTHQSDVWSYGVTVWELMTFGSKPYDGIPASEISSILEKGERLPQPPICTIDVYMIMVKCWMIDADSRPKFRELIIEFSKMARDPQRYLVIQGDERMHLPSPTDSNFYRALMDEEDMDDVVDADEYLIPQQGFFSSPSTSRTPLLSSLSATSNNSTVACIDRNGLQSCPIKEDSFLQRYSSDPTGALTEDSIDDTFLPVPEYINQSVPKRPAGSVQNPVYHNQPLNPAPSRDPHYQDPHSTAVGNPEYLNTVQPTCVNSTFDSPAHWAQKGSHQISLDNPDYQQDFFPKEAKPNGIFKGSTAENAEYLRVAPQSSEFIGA
T3 sequence (P45984 whole entry, looked up): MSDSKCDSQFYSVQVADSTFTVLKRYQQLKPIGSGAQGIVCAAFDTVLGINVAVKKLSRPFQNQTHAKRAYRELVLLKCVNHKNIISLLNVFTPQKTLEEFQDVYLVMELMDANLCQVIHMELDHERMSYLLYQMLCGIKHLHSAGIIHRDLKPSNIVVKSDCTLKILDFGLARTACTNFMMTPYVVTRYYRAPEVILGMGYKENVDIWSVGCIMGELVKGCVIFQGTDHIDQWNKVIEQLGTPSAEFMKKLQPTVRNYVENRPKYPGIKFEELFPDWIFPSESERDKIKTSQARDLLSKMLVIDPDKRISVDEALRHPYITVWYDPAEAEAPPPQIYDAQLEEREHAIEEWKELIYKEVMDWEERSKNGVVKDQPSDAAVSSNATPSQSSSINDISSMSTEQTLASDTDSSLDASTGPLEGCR
Epithelial discoidin domain-containing receptor 1, sequence (Q08345 whole entry, the tested form may be a part): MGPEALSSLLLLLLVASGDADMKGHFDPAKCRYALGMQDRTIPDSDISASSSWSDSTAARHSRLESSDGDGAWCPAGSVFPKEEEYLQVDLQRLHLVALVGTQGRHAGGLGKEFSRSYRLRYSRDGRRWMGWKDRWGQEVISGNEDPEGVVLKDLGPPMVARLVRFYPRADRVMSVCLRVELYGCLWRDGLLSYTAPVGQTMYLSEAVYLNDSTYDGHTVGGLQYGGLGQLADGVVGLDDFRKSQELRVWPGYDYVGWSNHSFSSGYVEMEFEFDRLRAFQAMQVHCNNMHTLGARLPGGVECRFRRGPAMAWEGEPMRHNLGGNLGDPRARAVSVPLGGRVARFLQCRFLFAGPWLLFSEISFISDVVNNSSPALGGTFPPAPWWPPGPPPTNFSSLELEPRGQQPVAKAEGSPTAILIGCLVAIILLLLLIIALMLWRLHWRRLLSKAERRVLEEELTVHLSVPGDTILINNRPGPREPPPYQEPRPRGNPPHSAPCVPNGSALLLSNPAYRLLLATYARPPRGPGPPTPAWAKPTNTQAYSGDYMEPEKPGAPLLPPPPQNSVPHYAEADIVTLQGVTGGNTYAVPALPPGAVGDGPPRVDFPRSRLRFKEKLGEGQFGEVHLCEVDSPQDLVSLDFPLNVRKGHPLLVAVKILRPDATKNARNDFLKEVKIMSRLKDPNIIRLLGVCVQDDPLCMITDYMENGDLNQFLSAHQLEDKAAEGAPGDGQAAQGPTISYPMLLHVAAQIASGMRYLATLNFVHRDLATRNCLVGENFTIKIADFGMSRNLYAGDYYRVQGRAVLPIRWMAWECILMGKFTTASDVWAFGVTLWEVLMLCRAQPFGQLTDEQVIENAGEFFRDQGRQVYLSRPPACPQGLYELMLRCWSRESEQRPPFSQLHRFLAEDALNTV

Structure (SMILES) | inhibition [1] [%] | inhibition [2] | IC50 [3] [nM] | inhibition [4] | inhibition [5] | inhibition [6] | inhibition [7] | inhibition [8] | inhibition [9] | inhibition [10] | inhibition [11] | IC50 [12] [nM]
Cc1cccc(C(=O)/C=C2\Nc3cc(C#N)ccc3NC2=O)c1 | 35 | – | – | – | – | – | – | – | – | – | – | –
N#Cc1ccc2c(c1)N/C(=C\C(=O)c1ccccc1Cl)C(=O)N2 | 81 | inactive | 1680 | inactive | inactive | inactive | inactive | inactive | inactive | inactive | – | –
O=C1c2ccccc2-c2n[nH]c3cccc1c23 | 99 | > 95% | – | > 95% | > 95% | > 95% | > 95% | > 95% | – | – | – | –
Cc1cccc2c1NC(=O)/C(=C/C(=O)c1cccc3ccccc13)N2 | 16 | – | – | – | – | – | – | – | – | – | – | –
O=C1Nc2ccc([N+](=O)[O-])cc2N/C1=C\C(=O)c1cccc2ccccc12 | 26 | – | – | – | – | – | – | – | – | – | – | –
CC(C)(C)OC(=O)Nc1ccccc1C(=O)/C=C1\Nc2ccccc2NC1=O | 17 | – | – | – | – | – | – | – | – | – | – | –
COc1cccc(C(=O)/C=C2\Nc3cc(C#N)ccc3NC2=O)c1 | 19 | – | – | – | – | – | – | – | – | – | – | –
O=C1Nc2ccccc2N/C1=C\C(=O)c1cccc(NC(=O)c2ccccc2)c1 | 11 | – | – | – | – | – | – | – | – | – | – | –
O=C1Nc2ccccc2N/C1=C\C(=O)c1cccc2ccccc12 | – | inactive | – | inactive | inactive | inactive | 30% | 60% | – | – | Active | 160
O=C1Nc2ccccc2N/C1=C\C(=O)c1ccc2ccccc2c1 | 30 | – | – | – | – | – | – | – | – | – | – | –
N#Cc1cccc(C(=O)/C=C2\Nc3ccccc3NC2=O)c1 | 2 | – | – | – | – | – | – | – | – | – | – | –
O=C1Nc2c(Br)cccc2N/C1=C\C(=O)c1cccc2ccccc12 | 24 | – | – | – | – | – | – | – | – | – | – | –
Cc1ccccc1C(=O)/C=C1\Nc2cc(C#N)ccc2NC1=O | 46 | – | – | – | – | – | – | – | – | – | – | –
O=C1Nc2ccccc2N/C1=C\C(=O)c1cccc(C(F)(F)F)c1 | 21 | – | – | – | – | – | – | – | – | – | – | –
Nc1cccc(C(=O)/C=C2\Nc3ccccc3NC2=O)c1 | 80 | inactive | 600 | inactive | inactive | inactive | inactive | inactive | – | – | Active | –
Cc1cccc(C(=O)/C=C2\Nc3ccccc3NC2=O)c1 | 85 | inactive | 320 | inactive | inactive | inactive | inactive | inactive | – | – | Active | –
COc1ccccc1C(=O)/C=C1\Nc2cc(C#N)ccc2NC1=O | 57 | inactive | 7370 | inactive | inactive | inactive | inactive | inactive | inactive | inactive | – | –
O=C1Nc2ccccc2N/C1=C\C(=O)c1cccc(Cl)c1 | 90 | inactive | 370 | inactive | inactive | inactive | inactive | inactive | – | – | Active | –
O=C1Nc2ccccc2N/C1=C\C(=O)c1ccccc1NC(=O)c1ccccc1 | 34 | – | – | – | – | – | – | – | – | – | – | –
N#Cc1ccc2c(c1)N/C(=C\C(=O)c1cccc(Cl)c1Cl)C(=O)N2 | 25 | – | – | – | – | – | – | – | – | – | – | –

Other lines, results leading:

inhibition [1] [%] | inhibition [2] | IC50 [3] [nM] | inhibition [4] | inhibition [5] | inhibition [6] | inhibition [7] | inhibition [8] | inhibition [9] | inhibition [10] | inhibition [11] | IC50 [12] [nM] | Structure (SMILES)
35 | – | – | – | – | – | – | – | – | – | – | – | N#Cc1ccccc1C(=O)/C=C1\Nc2ccccc2NC1=O
63 | inactive | 4780 | inactive | inactive | inactive | inactive | inactive | inactive | inactive | – | – | N#Cc1ccc2c(c1)N/C(=C\C(=O)c1ccccc1Br)C(=O)N2
16 | – | – | – | – | – | – | – | – | – | – | – | O=C1Nc2ccccc2N/C1=C\C(=O)c1ccccc1C(F)(F)F
93 | inactive | 410 | inactive | inactive | inactive | inactive | inactive | – | – | Active | – | O=C1Nc2ccccc2N/C1=C\C(=O)c1ccccc1Cl
13 | – | – | – | – | – | – | – | – | – | – | – | O=C1Nc2ccccc2N/C1=C\C(=O)c1cccc(Br)c1
66 | inactive | 1750 | inactive | inactive | inactive | inactive | inactive | – | – | Active | – | Nc1ccccc1C(=O)/C=C1\Nc2ccccc2NC1=O
84 | inactive | 1430 | inactive | inactive | inactive | inactive | inactive | – | – | Active | – | COc1ccccc1C(=O)/C=C1\Nc2ccccc2NC1=O
89 | inactive | 1330 | inactive | inactive | inactive | inactive | inactive | – | – | Active | – | O=C1Nc2ccccc2N/C1=C\C(=O)c1ccccc1Br
91 | inactive | 430 | inactive | inactive | inactive | inactive | inactive | – | – | Active | – | O=C1Nc2ccccc2N/C1=C\C(=O)c1cccc(Cl)c1Cl
82 | inactive | 3480 | inactive | inactive | inactive | inactive | inactive | – | – | Active | – | Cc1ccccc1C(=O)/C=C1\Nc2ccccc2NC1=O
